These results are taken from ChEMBL document CHEMBL1155281, “Synthesis, spectroscopic characterization and antibacterial activity of new cobalt(II) complexes of unsymmetrical tetradentate (OSN2) Schiff base ligands” (2009).

In brackets after ≈: the same amount, converted by molar mass.

Test [1] deals with Klebsiella pneumoniae. The experiment in a line: Antibacterial activity against Klebsiella pneumoniae RITCC 1249 after 24 hrs by macrodilution broth susceptibility assay. It is filed as functional. To be noted: RITCC 1249, 24 h. The gist of the method: (§1)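 Macro-dilution broth series of 12 tubes, each holding 1 ml Mueller–Hinton broth. Tube one received 1 ml of 100 mg/ml test solution, then serial dilution down the series. Added 1 ml bacterial suspension matched to 0.5 McFarland (1.5 ×10⁸ cfu/ml). Incubated 37 °C for 24 h. MIC taken as the last tube without turbidity.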

Test [2] relates to Staphylococcus aureus. The test is described as follows: Antibacterial activity against Staphylococcus aureus RITCC 1885 after 24 hrs by macrodilution broth susceptibility assay. It is filed as functional. To be noted: RITCC 1885, 24 h. A digest of the protocol: as §1
Test [3] has as its system Staphylococcus aureus. The test is described as follows: Antibacterial activity against Staphylococcus aureus RITCC 1885 at 100 ul after overnight incubation by agar well diffusion method. In kind it is functional. The gist of the method:
(§2)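 Agar well diffusion. Inoculum came from a 12 h, 37 °C enrichment culture in 1 ml Mueller–Hinton broth and was spread on Mueller–Hinton agar. Wells cut with a 6 mm cork borer and filled with 100 µL of compound solution; methanol blank. Incubated overnight at 37 °C, then inhibition zone diameter measured. Triplicate, averaged.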

Test [4] deals with Streptococcus pyogenes. The experiment in a line: Antibacterial activity against Streptococcus pyogenes RITCC 1940 at 100 ul after overnight incubation by agar well diffusion method. In kind it is functional. A digest of the protocol:
as §2
On the technique in general: In agar diffusion tests the substance spreads into inoculated agar from a disc or well.

In test [5] the test system is Pseudomonas aeruginosa. The experiment in a line: Antibacterial activity against Pseudomonas aeruginosa RITCC 1547 at 100 ul after overnight incubation by agar well diffusion method. In kind it is functional. A digest of the protocol: as §2
For test [6], the system named is Streptococcus agalactiae. The test is described as follows: Antibacterial activity against Streptococcus agalactiae RITCC 1913 after 24 hrs by macrodilution broth susceptibility assay. To be noted: RITCC 1913, 24 h. It is filed as functional. The gist of the method:
as §1

In test [7] the test system is Bacillus anthracis. The test is described as follows: Antibacterial activity against Bacillus anthracis RITCC 1036 at 100 ul after overnight incubation by agar well diffusion method. In kind it is functional.
In test [8] the test system is Pseudomonas aeruginosa. The experiment in a line: Antibacterial activity against Pseudomonas aeruginosa RITCC 1547 after 24 hrs by macrodilution broth susceptibility assay. In kind it is functional. To be noted: RITCC 1547, 24 h. The gist of the method: as §1
Test [9] relates to Bacillus anthracis. The test is described as follows: Antibacterial activity against Bacillus anthracis RITCC 1036 after 24 hrs by macrodilution broth susceptibility assay. In kind it is functional. To be noted: RITCC 1036, 24 h.
Test [10] concerns Klebsiella pneumoniae. The experiment in a line: Antibacterial activity against Klebsiella pneumoniae RITCC 1249 at 100 ul after overnight incubation by agar well diffusion method. In kind it is functional. The gist of the method: as §2
For test [11], the system named is Streptococcus pyogenes. The experiment in a line: Antibacterial activity against Streptococcus pyogenes RITCC 1940 after 24 hrs by macrodilution broth susceptibility assay. In kind it is functional. To be noted: RITCC 1940, 24 h. The gist of the method: as §1
For test [12], the system named is Streptococcus agalactiae. The test is described as follows: Antibacterial activity against Streptococcus agalactiae RITCC 1913 at 100 ul after overnight incubation by agar well diffusion method. In kind it is functional. The gist of the method: as §2
The subject of test [13] is Klebsiella pneumoniae. The test is described as follows: Antibacterial activity against Klebsiella pneumoniae RITCC 1249 at 10 ug after overnight incubation by agar well diffusion method. In kind it is functional, organism-based. The gist of the method:
(§3)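 Bacteria were enriched in 1 ml Mueller–Hinton broth at 37 °C for 12 h, then cultured on Mueller–Hinton agar. Wells were cut with a 6 mm cork borer and filled with test solution, with gentamicine as the standard antibiotic. Plates were incubated overnight at 37 °C and inhibition-zone diameters were measured. Values are the average of triplicates. A methanol-only blank was included.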

The test system of test [14] is Streptococcus pyogenes. The test is described as follows: Antibacterial activity against Streptococcus pyogenes RITCC 1940 at 10 ug after overnight incubation by agar well diffusion method. In kind it is functional, organism-based. A digest of the protocol:
as §3

Test [15] relates to Bacillus anthracis. The experiment in a line: Antibacterial activity against Bacillus anthracis RITCC 1036 at 10 ug after overnight incubation by agar well diffusion method. It is filed as functional, organism-based.

Turning to `O=[N+]([O-])c1ccc(O)c(/C=N/CCSCCc2ccccn2)c1`, the MIC in [1] was 25 mg/mL (≈ 75.4 mM); in [2], 25 mg/mL (≈ 75.4 mM); in test [6], 12.5 mg/mL (≈ 37.7 mM); in [8], 25 mg/mL (≈ 75.4 mM); in test [9], 25 mg/mL (≈ 75.4 mM); in test [11], 6.25 mg/mL (≈ 18.9 mM). Further, the “inhibition zone (IZ)” value is given as 20 mm in test [3]; 40 mm in [4]; 20 mm in [5]; 20 mm in [7]; 20 mm in test [10]; 30 mm in test [12].
For `COc1ccc(O)c(/C=N/CCSCCc2ccccn2)c1`, the MIC came out at 25 mg/mL (≈ 79 mM) in test [1]; 50 mg/mL (≈ 158 mM) in test [2]; 25 mg/mL (≈ 79 mM) in test [6]; 50 mg/mL (≈ 158 mM) in [8]; 25 mg/mL (≈ 79 mM) in test [9]; 6.25 mg/mL (≈ 19.8 mM) in test [11]. Besides, the “inhibition zone (IZ)” value in test [3] is reported as 10 mm; in [4] it was 40 mm; in test [5], 10 mm; in test [7] it was 20 mm; in test [10] it was 20 mm; in test [12] it was 20 mm.
In the case of `Oc1ccc(Br)cc1/C=N/CCSCCc1ccccn1`, the MIC worked out at 12.5 mg/mL (≈ 34.2 mM) in test [1]; 6.25 mg/mL (≈ 17.1 mM) in test [2]; 3.12 mg/mL (≈ 8.55 mM) in test [6]; 25 mg/mL (≈ 68.4 mM) in test [8]; 3.12 mg/mL (≈ 8.55 mM) in test [9]; 6.25 mg/mL (≈ 17.1 mM) in test [11]. Besides, the “inhibition zone (IZ)” value in test [3] is 40 mm; in test [4] it was 40 mm; in [5] it was 20 mm; in test [7], 50 mm; in test [10] it was 30 mm; in test [12] it was 50 mm.
As to GENTAMICIN, the inhibition zone (IZ) amounted to 20 mm in [13], 20 mm in test [14] and 32 mm in [15].

One may read the MIC as the smallest concentration in the dilution series that meets the test's criterion for growth inhibition. High values mean a less susceptible organism, low ones a more susceptible organism.
